According to ChEMBL document CHEMBL1759843, “Cytotoxic and antioxidant activities of diterpenes and sterols from the Vietnamese soft coral Lobophytum compactum” (Bioorg Med Chem Lett, 2011):
Activity calls are given as the source filed them. The calls are words filed in the database; no cut-off is given here.

Tests used:
[1] = test system: A549; test: Cytotoxicity against human A549 cells after 72 hrs; assay type: functional, cell-based; settings: A549, 72 h
Outline: (§1)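 Human A549 (lung) and HL-60 (leukemia) cancer cells were exposed to compounds up to a maximum of 100 µM, and cell growth was measured. IC50 is the concentration that inhibits 50% of cell growth, reported as mean ± SD of experiments run in triplicate. Mitoxantrone served as the reference compound.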

[2] = Antioxidant activity assessed as Cu2+ chelating activity at 5 uM; assay type: functional
[3] = Antioxidant activity assessed as Cu2+ chelating activity at 1 uM; assay type: functional
[4] = Antioxidant activity assessed as trolox equivalents of peroxyl radical scavenging activity at 1 uM by ORAC assay; assay type: functional
[5] = test system: HL-60; test: Cytotoxicity against human HL60 cells after 72 hrs; assay type: functional, cell-based; settings: HL-60, 72 h; outline: as §1
[6] = Antioxidant activity assessed as reduction of Copper(I) at 1 uM; assay type: functional
[7] = Antioxidant activity assessed as reduction of Copper(I) at 5 uM; assay type: functional
[8] = Antioxidant activity assessed as trolox equivalents of peroxyl radical scavenging activity at 5 uM by ORAC assay; assay type: functional

Row | Structure (SMILES) | IC50 [1] | Activity [2] | Activity [3] | Activity [4] | IC50 [5] | Activity [6] | Activity [7] | Activity [8]
1 | C=C[C@@]1(C)CC[C@H](C2=CC[C@H](C(C)(C)O)OC2)C[C@@H]1C(=C)C [LOBATRIENE] | 31.1 µM | inactive | inactive | inactive | 33.8 µM | inactive | inactive | 
2 | C=C[C@@]1(C)CC[C@H](C2=CC[C@H](C(C)(C)O)OC2=O)C[C@@H]1C(=C)C [LOBATRIENOLIDE] | 23 µM | inactive | inactive | inactive | 24.8 µM | inactive | inactive | 
3 | CC(=O)OC(C)(C)[C@@H](C)CC[C@@H](C)[C@H]1CC[C@H]2[C@@H]3C[C@@H](O)[C@@]4(O)C[C@@H](O)CC[C@]4(C)[C@H]3CC[C@]12C | 36.5 µM | inactive | inactive | inactive | 42.8 µM | inactive | inactive | 
4 | C=C1CC/C=C(\C)CC[C@H](C2=CC[C@H](C(C)(C)O)OC2)C[C@H]1O [LOBOCOMPACTOL A] | > 100 µM | inactive | inactive |  | 48.2 µM | inactive | inactive | 1.4 µM
5 | C[C@H](CC[C@H](C)C(C)(C)O)[C@H]1CC[C@H]2[C@@H]3C[C@@H](O)[C@@]4(O)C[C@@H](O)CC[C@]4(C)[C@H]3CC[C@]12C | > 100 µM | inactive | inactive | inactive | 59.1 µM | inactive | inactive | 
6 | O=C1c2c(O)ccc(O)c2C(=O)c2c(NCCNCCO)ccc(NCCNCCO)c21 [MITOXANTRONE] | 7.83 µM |  |  |  | 8.1 µM |  |  | 
7 | C=C(CC[C@@H](C)[C@H]1CC[C@@H]([C@@H]2CC=C3C[C@@H](O)CC[C@]3(C)C2=O)[C@]1(C)CCO)C(C)C | 4.97 µM | inactive | inactive | inactive | 17.8 µM | inactive | inactive | 
8 | C=C1CC/C=C(\C)CC[C@@H](C2=CC[C@H](C(C)(C)O)OC2)C[C@H]1O [LOBOCOMPACTOL B] | > 100 µM | inactive | inactive |  | 37.5 µM | inactive | inactive | 1.3 µM
